Data: paper PMC8277681 (Molecular imaging and biology, 2021)

Target: mGluR2 (Rattus norvegicus, UniProt P31421)
Assay: PET imaging of brain uptake and blocking in rats
Type: in vivo, Sprague Dawley rats
Conditions: blocker 4 mg/kg i.v. 10 min before [18F]8, 1–10 min time window
Method in brief: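 Male Sprague Dawley rats (275–400 g) under isoflurane/nitrous oxide (1.0–1.5% isoflurane), tail vein catheterized. Dynamic 60-min PET started at i.v. injection of the 18F radioligand (20–41 MBq). Unlabeled blocker in saline with 10% ethanol and 10% Tween 20 was given 4 mg/kg i.v. 10 min before the radioligand. Percent change in regional brain uptake versus baseline scans was taken at 1–10 min.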

mGluR2, sequence (P31421 19-872): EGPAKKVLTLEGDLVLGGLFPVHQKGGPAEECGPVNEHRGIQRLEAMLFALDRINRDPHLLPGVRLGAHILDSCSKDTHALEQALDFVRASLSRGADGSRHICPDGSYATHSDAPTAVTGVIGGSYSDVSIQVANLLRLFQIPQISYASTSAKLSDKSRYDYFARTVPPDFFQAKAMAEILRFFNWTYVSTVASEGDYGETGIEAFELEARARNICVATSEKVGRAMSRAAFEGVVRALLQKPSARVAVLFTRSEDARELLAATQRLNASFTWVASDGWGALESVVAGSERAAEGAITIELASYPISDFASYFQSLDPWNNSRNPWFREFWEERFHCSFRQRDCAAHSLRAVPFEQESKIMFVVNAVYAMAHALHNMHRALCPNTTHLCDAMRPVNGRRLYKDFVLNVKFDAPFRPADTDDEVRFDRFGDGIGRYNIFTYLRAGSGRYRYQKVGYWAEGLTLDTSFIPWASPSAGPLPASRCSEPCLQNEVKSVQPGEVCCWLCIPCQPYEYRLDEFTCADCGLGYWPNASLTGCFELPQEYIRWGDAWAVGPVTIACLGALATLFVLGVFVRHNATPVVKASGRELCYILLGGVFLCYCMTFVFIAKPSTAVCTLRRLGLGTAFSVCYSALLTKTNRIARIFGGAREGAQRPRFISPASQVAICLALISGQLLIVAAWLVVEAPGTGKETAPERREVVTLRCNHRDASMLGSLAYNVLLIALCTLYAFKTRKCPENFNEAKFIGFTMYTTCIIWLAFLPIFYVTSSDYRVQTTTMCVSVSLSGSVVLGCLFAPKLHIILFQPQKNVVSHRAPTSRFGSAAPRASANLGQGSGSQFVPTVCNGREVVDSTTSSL

Fc1ccc(N2CCN(Cc3ccn4c(CC5CC5)nnc4c3C(F)(F)F)CC2)c(F)c1 [compound 8, 8-trifluoromethyl-3-cyclopropylmethyl-7-[(4-(2,4-difluorophenyl)-1-piperazinyl)methyl]-1,2,4-triazolo[4,3-a]pyridine]
decrease of [18F]8 uptake in cerebellum (blocking effect): 18.8%
